Test results from publication PMC4077287 (Angewandte Chemie (International ed. in English), 2013).

Experiments:
[1] = tested on: caspase-3 activity in HeLa cell lysates; experiment: Caspase-3 assay of lysates of Dox-treated HeLa cells; assay type: cell-based; settings: doxorubicin 2 μM, 24 h
[2] = tested on: caspase-3 level in HeLa tumor xenograft; experiment: Caspase-3 level detected in Dox-treated tumors; assay type: in vivo, nude mice; settings: intratumoral Dox 0.2 mg, 4 days post treatment
Method in brief: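 HeLa xenografts on the right shoulder of nude mice were imaged before and 4 days after intratumoral Dox (0.2 mg). The 18F-labeled caspase-3-activatable nano-aggregation tracer or its D-peptide control (5–15 MBq) was given i.v. by tail vein. Static 5 min PET scans were taken at 65, 125 and 182 min post injection. Tumor and muscle uptake was reported as %ID/g, with the tumor/muscle ratio taken from average region uptake.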

apoptotic tumors = settings: ref 7a; cited from earlier work

## COc1cccc2c1C(=O)c1c(O)c3c(c(O)c1C2=O)C[C@@](O)(C(=O)CO)C[C@@H]3O[C@H]1C[C@H](N)[C@H](O)[C@H](C)O1 [Dox, doxorubicin]
[1]
  caspase-3 activity of lysates of Dox-treated cells vs non-treated cells: 9.5 fold
[2]
  caspase-3 level increase in treated tumors: 1.9 fold

## O=C1C(=O)N(Cc2cn(CC[18F])nn2)c2ccc(S(=O)(=O)N3CCCC3COc3ccc(F)cc3F)cc21 (stereo not drawn) [[^18F]ICMT-11]
Apoptotic tumors
  trend of uptake in apoptotic tumors over time after injection: decreased over the time after injection
